Data reported in ChEMBL document CHEMBL4043093, “2-Oxo-3, 4-dihydropyrimido[4, 5-d]pyrimidinyl derivatives as new irreversible pan fibroblast growth factor receptor (FGFR) inhibitors” (Eur J Med Chem, 2017).

Legend:
[1] = biological target: Serine/threonine-protein kinase PAK 4 (Homo sapiens) (UniProt O96013); assay: Inhibition of wild-type human partial length PAK4 (Q144 to R438 residues) expressed in Escherichia coli BL21 assessed as residual activity at 1000 nM after 30 mins by Kinomescan method relative to control
[2] = biological target: Serine/threonine-protein kinase LATS2 (Homo sapiens) (UniProt Q9NRM7); assay: Inhibition of wild-type human partial length LATS2 (Q641 to V1088 residues) expressed in HEK293 cells assessed as residual activity at 1000 nM after 30 mins by Kinomescan method relative to control; assay type: cell-based
[3] = biological target: Dual specificity testis-specific protein kinase 1 (Homo sapiens) (UniProt Q15569); assay: Inhibition of wild-type human full length TESK1 (R37 to S626 residues) expressed in Escherichia coli BL21 assessed as residual activity at 1000 nM after 30 mins by Kinomescan method relative to control
[4] = biological target: Serine/threonine-protein kinase PAK 6 (Homo sapiens) (UniProt Q9NQU5); assay: Inhibition of wild-type human partial length PAK6 (N298 to C681 residues) expressed in Escherichia coli BL21 assessed as residual activity at 1000 nM after 30 mins by Kinomescan method relative to control
[5] = biological target: Calcium/calmodulin-dependent protein kinase type 1D (Homo sapiens) (UniProt Q8IU85); assay: Inhibition of wild-type human partial length CAMK1D (M1 to K299 residues) expressed in Escherichia coli BL21 assessed as residual activity at 1000 nM after 30 mins by Kinomescan method relative to control
[6] = biological target: Serine/threonine-protein kinase ULK2 (Homo sapiens) (UniProt Q8IYT8); assay: Inhibition of wild-type human partial length ULK2 (M1 to S301 residues) expressed in HEK293 cells assessed as residual activity at 1000 nM after 30 mins by Kinomescan method relative to control; assay type: cell-based
[7] = biological target: Serine/threonine-protein kinase NIM1 (Homo sapiens) (UniProt Q8IY84); assay: Inhibition of wild-type human partial length NIM1 (Q44 to N355 residues) expressed in HEK293 cells assessed as residual activity at 1000 nM after 30 mins by Kinomescan method relative to control; assay type: cell-based
[8] = biological target: Calcium/calmodulin-dependent protein kinase kinase 1 (Homo sapiens) (UniProt Q8N5S9); assay: Inhibition of wild-type human partial length CAMKK1 (R65 to E414 residues) expressed in Escherichia coli BL21 assessed as residual activity at 1000 nM after 30 mins by Kinomescan method relative to control
[9] = biological target: Cyclin-dependent kinase 2 (Homo sapiens) (UniProt P24941); assay: Inhibition of wild-type human full length CDK2 (M1 to L298 residues) expressed in Escherichia coli BL21 assessed as residual activity at 1000 nM after 30 mins by Kinomescan method relative to control
How it was run: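 Single-point screen at a fixed 1 µM, run within a 456-kinase DiscoveRx KINOMEscan panel. Each kinase's read-out is Percent Control, i.e. signal relative to a control without compound. Hits were scored by a Percent Control < 35 cut-off, and an S(35) selectivity score was calculated across the non-mutant kinases.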

[10] = biological target: Death-associated protein kinase 1 (Homo sapiens) (UniProt P53355); assay: Inhibition of wild-type human partial length DAPK1 (M1 to F296 residues) expressed in Escherichia coli BL21 assessed as residual activity at 1000 nM after 30 mins by Kinomescan method relative to control
[11] = biological target: Receptor-interacting serine/threonine-protein kinase 4 (Homo sapiens) (UniProt P57078); assay: Inhibition of wild-type human partial length RIPK4 (M1 to V303 residues) expressed in HEK293 cells assessed as residual activity at 1000 nM after 30 mins by Kinomescan method relative to control; assay type: cell-based
[12] = biological target: Serine/threonine-protein kinase 36 (Homo sapiens) (UniProt Q9NRP7); assay: Inhibition of wild-type human partial length STK36 (M1 to T271 residues) expressed in Escherichia coli BL21 assessed as residual activity at 1000 nM after 30 mins by Kinomescan method relative to control
[13] = biological target: Phosphatidylinositol 4-phosphate 5-kinase type-1 alpha (Homo sapiens) (UniProt Q99755); assay: Inhibition of wild-type human full length PIP5K1A (M1 to H562 residues) expressed in Escherichia coli BL21 assessed as residual activity at 1000 nM after 30 mins by Kinomescan method relative to control
How it was run: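 Single-concentration screen at 1 µM against a 456-kinase panel (KINOMEscan). Read-out is Percent Control for each kinase. Across the 403 non-mutant kinases, an S(35) selectivity score was derived as the fraction of kinases with Percent Control < 35.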

[14] = biological target: Cyclin-dependent kinase-like 3 (Homo sapiens) (UniProt Q8IVW4); assay: Inhibition of wild-type human partial length CDKL3 (M1 to D327 residues) expressed in Escherichia coli BL21 assessed as residual activity at 1000 nM after 30 mins by Kinomescan method relative to control
[15] = biological target: Dual specificity mitogen-activated protein kinase kinase 2 (Homo sapiens) (UniProt P36507); assay: Inhibition of wild-type human full length MEK2 (M1 to V400 residues) expressed in HEK293 cells assessed as residual activity at 1000 nM after 30 mins by Kinomescan method relative to control; assay type: cell-based
How it was run: (§1)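 Single-concentration screen at 1 µM across a 456-kinase KINOMEscan panel. The read-out is Percent Control for each kinase.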

[16] = biological target: Rhodopsin kinase GRK1 (Homo sapiens) (UniProt Q15835); assay: Inhibition of wild-type human full length GRK1 (M1 to S563 residues) expressed in HEK293 cells assessed as residual activity at 1000 nM after 30 mins by Kinomescan method relative to control; assay type: cell-based; how it was run: as §1
[17] = biological target: Homeodomain-interacting protein kinase 3 (Homo sapiens) (UniProt Q9H422); assay: Inhibition of wild-type human partial length HIPK3 (M153 to N562 residues) expressed in HEK293 cells assessed as residual activity at 1000 nM after 30 mins by Kinomescan method relative to control; assay type: cell-based
[18] = biological target: Serine/threonine-protein kinase tousled-like 2 (Homo sapiens) (UniProt Q86UE8); assay: Inhibition of wild-type human partial length TLK2 (E424 to N749 residues) expressed in Escherichia coli BL21 assessed as residual activity at 1000 nM after 30 mins by Kinomescan method relative to control
[19] = biological target: Tyrosine-protein kinase ZAP-70 (Homo sapiens) (UniProt P43403); assay: Inhibition of wild-type human partial length ZAP70 (D20 to G299 residues) expressed in HEK293 cells assessed as residual activity at 1000 nM after 30 mins by Kinomescan method relative to control; assay type: cell-based
[20] = biological target: Protein kinase C epsilon type (Homo sapiens) (UniProt Q02156); assay: Inhibition of wild-type human partial length PRKCE (A378 to P737 residues) expressed in HEK293 cells assessed as residual activity at 1000 nM after 30 mins by Kinomescan method relative to control; assay type: cell-based

Chain of Receptor-interacting serine/threonine-protein kinase 4 (Homo sapiens) (P57078 whole entry, the tested form may be a part): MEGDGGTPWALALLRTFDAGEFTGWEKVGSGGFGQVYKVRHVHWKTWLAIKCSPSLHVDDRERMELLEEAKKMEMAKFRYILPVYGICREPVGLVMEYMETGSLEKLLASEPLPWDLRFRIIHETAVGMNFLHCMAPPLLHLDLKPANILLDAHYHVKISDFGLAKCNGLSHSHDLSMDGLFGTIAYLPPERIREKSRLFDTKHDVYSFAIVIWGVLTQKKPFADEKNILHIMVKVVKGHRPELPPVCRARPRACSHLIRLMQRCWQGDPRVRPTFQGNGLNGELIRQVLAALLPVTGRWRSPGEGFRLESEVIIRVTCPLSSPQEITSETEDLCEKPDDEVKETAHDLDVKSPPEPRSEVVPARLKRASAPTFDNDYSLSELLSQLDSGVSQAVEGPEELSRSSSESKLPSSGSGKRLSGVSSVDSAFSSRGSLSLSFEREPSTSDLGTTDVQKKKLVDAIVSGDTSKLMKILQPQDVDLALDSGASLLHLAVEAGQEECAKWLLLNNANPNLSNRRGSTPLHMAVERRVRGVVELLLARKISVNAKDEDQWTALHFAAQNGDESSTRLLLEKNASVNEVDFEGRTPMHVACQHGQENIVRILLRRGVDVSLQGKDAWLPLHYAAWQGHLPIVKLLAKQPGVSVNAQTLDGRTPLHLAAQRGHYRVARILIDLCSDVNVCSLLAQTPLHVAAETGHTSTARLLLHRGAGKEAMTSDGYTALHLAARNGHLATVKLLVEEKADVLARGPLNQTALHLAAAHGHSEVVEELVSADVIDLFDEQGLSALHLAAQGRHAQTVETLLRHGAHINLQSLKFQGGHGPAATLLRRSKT
Chain of Tyrosine-protein kinase ZAP-70 (Homo sapiens) (P43403 whole entry, the tested form may be a part): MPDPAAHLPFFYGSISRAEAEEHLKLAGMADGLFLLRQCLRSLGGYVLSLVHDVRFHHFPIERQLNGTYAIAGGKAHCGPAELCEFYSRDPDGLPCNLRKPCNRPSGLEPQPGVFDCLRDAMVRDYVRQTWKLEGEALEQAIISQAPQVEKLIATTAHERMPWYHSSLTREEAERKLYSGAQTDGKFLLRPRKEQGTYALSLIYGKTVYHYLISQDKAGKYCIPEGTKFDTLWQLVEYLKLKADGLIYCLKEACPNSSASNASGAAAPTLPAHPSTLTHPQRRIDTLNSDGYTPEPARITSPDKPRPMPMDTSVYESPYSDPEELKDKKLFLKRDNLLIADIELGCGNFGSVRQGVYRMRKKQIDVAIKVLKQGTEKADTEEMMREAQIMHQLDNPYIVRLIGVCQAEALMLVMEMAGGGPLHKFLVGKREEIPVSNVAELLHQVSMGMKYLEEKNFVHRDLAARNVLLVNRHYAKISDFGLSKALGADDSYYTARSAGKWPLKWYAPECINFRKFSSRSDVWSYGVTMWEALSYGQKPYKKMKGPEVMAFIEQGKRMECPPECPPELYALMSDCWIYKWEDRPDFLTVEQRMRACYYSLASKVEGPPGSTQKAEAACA
Chain of Serine/threonine-protein kinase 36 (Homo sapiens) (Q9NRP7 whole entry, the tested form may be a part): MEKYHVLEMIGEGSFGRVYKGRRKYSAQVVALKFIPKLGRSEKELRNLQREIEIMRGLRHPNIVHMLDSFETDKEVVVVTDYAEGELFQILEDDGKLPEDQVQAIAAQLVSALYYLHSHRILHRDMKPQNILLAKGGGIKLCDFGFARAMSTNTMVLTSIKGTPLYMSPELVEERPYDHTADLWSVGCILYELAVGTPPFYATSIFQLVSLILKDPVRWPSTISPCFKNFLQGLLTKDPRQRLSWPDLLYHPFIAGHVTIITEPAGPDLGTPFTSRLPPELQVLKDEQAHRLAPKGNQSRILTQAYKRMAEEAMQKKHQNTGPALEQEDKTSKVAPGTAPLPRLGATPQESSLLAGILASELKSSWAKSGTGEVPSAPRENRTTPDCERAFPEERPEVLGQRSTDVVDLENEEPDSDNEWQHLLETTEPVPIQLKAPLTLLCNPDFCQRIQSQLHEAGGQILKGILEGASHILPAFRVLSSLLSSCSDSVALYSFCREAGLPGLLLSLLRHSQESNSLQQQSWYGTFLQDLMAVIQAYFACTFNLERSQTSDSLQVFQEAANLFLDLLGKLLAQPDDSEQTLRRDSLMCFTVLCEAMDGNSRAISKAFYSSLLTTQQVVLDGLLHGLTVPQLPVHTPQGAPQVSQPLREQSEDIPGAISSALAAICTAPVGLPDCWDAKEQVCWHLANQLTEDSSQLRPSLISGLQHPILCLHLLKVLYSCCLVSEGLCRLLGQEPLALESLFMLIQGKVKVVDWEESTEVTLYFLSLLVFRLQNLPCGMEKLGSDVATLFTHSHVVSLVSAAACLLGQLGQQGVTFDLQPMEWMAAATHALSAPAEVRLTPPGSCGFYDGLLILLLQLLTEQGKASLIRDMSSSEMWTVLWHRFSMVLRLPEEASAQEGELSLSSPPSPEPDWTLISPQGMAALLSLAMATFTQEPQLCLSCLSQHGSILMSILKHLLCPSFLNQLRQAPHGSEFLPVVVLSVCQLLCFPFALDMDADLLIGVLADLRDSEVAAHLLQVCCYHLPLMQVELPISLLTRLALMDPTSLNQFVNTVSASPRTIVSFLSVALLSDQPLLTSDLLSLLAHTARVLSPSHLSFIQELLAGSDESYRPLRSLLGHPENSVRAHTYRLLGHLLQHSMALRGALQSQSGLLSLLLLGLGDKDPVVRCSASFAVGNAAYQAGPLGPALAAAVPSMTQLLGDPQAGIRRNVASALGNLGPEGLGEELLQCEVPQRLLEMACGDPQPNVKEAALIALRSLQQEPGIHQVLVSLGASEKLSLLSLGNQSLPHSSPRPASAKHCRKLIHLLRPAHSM
Chain of Rhodopsin kinase GRK1 (Homo sapiens) (Q15835 whole entry, the tested form may be a part): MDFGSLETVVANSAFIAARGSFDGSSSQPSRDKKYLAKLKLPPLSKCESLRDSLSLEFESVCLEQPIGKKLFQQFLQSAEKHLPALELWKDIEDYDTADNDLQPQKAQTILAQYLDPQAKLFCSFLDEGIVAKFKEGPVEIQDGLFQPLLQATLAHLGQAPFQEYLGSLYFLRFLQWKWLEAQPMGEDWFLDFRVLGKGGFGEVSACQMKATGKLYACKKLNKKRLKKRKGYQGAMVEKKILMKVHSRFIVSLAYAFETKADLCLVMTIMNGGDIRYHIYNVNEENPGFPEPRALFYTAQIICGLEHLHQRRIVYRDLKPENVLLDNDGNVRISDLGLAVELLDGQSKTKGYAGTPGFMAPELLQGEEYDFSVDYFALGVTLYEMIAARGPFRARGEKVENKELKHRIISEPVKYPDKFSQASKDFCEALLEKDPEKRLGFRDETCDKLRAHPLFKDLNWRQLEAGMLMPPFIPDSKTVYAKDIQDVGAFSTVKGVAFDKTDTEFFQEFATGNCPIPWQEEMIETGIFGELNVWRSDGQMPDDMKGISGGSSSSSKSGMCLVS
Chain of Serine/threonine-protein kinase ULK2 (Homo sapiens) (Q8IYT8 whole entry, the tested form may be a part): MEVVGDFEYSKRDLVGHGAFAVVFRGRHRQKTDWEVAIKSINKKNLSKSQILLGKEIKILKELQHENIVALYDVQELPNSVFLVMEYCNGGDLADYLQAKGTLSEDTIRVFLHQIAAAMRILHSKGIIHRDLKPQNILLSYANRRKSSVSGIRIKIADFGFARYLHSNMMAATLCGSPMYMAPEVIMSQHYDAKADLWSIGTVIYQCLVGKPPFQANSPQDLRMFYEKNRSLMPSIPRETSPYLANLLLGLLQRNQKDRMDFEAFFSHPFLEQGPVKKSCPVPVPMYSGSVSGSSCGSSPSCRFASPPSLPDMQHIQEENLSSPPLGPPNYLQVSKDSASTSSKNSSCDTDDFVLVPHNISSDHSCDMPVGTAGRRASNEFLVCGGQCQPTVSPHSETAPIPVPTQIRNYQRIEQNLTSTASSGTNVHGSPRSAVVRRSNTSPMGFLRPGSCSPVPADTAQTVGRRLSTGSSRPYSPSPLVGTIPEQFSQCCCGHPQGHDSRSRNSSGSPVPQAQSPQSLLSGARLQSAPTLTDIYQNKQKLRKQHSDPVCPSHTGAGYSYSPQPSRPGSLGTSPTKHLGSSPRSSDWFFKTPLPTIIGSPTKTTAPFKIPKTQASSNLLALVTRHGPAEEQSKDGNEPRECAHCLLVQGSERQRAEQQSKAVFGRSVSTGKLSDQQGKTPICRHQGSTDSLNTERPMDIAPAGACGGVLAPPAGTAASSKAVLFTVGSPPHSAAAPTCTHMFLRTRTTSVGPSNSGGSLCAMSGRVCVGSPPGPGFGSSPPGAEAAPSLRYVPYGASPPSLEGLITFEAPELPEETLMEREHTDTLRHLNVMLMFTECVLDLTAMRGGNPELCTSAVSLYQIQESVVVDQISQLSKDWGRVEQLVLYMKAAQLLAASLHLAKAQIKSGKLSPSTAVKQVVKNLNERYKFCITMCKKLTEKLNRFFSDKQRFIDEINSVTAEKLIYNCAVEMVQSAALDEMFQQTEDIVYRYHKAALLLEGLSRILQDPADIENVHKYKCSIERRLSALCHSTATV
Chain of Calcium/calmodulin-dependent protein kinase kinase 1 (Homo sapiens) (Q8N5S9 whole entry, looked up, the tested form may be a part): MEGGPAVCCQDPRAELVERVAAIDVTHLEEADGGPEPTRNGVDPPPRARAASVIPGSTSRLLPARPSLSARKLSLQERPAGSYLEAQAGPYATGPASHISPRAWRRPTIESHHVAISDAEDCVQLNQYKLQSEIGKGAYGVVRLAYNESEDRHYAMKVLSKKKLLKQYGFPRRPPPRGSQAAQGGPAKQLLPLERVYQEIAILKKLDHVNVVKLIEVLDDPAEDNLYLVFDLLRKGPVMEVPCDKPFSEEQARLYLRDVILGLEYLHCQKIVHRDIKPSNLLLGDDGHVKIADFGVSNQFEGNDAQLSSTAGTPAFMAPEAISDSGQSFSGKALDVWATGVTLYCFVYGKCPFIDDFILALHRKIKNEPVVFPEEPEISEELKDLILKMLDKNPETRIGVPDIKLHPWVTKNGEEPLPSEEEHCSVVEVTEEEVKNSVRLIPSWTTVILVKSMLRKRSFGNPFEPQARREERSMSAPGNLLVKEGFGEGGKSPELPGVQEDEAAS

SMILES: COc1cc(OC)c(Cl)c(N2Cc3cnc(Nc4ccc(F)cc4)nc3N(C3CCN(C(=O)/C=C/CN(C)C)CC3)C2=O)c1Cl
- Activity [1]: 100%
- Activity [2]: 100%
- Activity [3]: 82%
- Activity [4]: 100%
- Activity [5]: 87%
- Activity [6]: 100%
- Activity [7]: 100%
- Activity [8]: 93%
- Activity [9]: 100%
- Activity [10]: 100%
- Activity [11]: 100%
- Activity [12]: 100%
- Activity [13]: 100%
- Activity [14]: 89%
- Activity [15]: 89%
- Activity [16]: 79%
- Activity [17]: 100%
- Activity [18]: 96%
- Activity [19]: 85%
- Activity [20]: 89%
